In ChEMBL document CHEMBL4308843, “Identification of ABX-1431, a Selective Inhibitor of Monoacylglycerol Lipase and Clinical Candidate for Treatment of Neurological Disorders” (J Med Chem, 2018):
Active and inactive are the calls of the source. No cut-off for these calls is given here.

Assays:
[1] = Intrinsic clearance in human liver microsomes; assay type: ADME, Microsome; details: read-out: CLH
[2] = biological target: T1, Platelet-activating factor acetylhydrolase (Homo sapiens, UniProt Q13093); assay: Inhibition of PLA2G7 derived from human PC3 cell lysates preincubated for 30 mins followed by JW912 addition after 30 mins by gel-based ABPP assay; assay type: subcellular, Lysate
T1 sequence (Q13093 whole entry): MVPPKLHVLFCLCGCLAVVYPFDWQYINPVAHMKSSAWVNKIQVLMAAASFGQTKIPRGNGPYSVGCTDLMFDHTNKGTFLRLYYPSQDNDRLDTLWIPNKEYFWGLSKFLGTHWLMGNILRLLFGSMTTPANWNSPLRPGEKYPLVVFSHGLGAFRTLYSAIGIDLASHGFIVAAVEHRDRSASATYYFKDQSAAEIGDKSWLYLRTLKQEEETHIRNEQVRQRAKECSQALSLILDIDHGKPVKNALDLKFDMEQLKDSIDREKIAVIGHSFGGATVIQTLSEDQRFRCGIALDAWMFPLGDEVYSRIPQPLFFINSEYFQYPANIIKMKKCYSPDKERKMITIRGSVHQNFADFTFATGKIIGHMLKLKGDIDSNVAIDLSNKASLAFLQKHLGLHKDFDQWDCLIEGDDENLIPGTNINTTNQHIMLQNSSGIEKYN

[3] = biological target: T2, Monoacylglycerol lipase ABHD6 (Homo sapiens, UniProt Q9BV23); assay: Inhibition of ABHD6 derived from human PC3 cell lysates preincubated for 30 mins followed by JW912 addition after 30 mins by gel-based ABPP assay; assay type: subcellular, Lysate
T2 sequence (Q9BV23 whole entry): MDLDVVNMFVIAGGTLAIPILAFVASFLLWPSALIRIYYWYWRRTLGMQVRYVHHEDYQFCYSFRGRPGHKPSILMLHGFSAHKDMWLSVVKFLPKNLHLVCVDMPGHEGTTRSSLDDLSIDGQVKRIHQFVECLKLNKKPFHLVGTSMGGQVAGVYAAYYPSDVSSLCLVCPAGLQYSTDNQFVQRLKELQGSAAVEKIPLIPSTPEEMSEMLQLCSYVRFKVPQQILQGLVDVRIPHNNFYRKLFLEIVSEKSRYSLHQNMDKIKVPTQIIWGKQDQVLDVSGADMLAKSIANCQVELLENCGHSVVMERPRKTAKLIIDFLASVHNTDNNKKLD

Mus musculus = assay: In-vivo inhibition of MGLL in ICR mouse brain assessed as target engagement at 5 mg/kg, po measured 4 hrs post dose by gel-based ABPP assay relative to control; assay type: functional; parameters: scale not given: the % may be the effect or the level left
How it was run: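 Mice received a single 5 mg/kg oral gavage dose. Whole brains were collected 4 h post-dose and target engagement was read by gel-based ABPP with FP-Rh probe.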

Monoglyceride lipase = biological target: T3, Monoglyceride lipase (Mus musculus, UniProt O35678); assay: Inhibition of MGLL derived from mouse brain homogenates preincubated for 30 mins followed by JW912 addition after 30 mins by gel-based ABPP assay; assay type: tissue-based
T3 sequence (O35678 whole entry): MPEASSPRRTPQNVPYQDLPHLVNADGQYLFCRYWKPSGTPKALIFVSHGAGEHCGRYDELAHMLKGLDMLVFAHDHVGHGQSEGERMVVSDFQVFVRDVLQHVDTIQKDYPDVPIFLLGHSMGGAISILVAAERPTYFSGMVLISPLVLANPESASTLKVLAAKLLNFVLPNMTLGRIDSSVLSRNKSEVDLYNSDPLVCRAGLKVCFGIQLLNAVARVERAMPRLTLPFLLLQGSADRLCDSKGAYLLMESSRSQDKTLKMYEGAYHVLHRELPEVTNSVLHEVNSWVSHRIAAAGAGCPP

IC50 [2] | IC50 (Monoglyceride lipase) | Compound | Activity (Mus musculus) | further results
 |  | O=C(OC(C(F)(F)F)C(F)(F)F)N1CCN(Cc2ccc(Cl)cc2N2CCCC2)CC1 |  | microsomal CLint [1]: 34 µL/min/mg
> 10000 nM |  | O=C(OC(C(F)(F)F)C(F)(F)F)N1CCN(Cc2cc(Cl)ccc2N2CCOCC2)CC1 |  | IC50 [3]: > 10000 nM
> 10000 nM |  | Cc1cc(Cl)ccc1C(c1ccc(Cl)cc1C)N1CCN(C(=O)OC(C(F)(F)F)C(F)(F)F)CC1 |  | IC50 [3]: > 10000 nM
 |  | O=C(OC(C(F)(F)F)C(F)(F)F)N1CCN(Cc2ccc(Cl)cc2N2CCOCC2)CC1 |  | microsomal CLint [1]: 45 µL/min/mg
 |  | O=C(OC(C(F)(F)F)C(F)(F)F)N1CCN(Cc2ccc(C(F)(F)F)cc2N2CCOCC2)CC1 | 100% | microsomal CLint [1]: 24 µL/min/mg
> 1000 nM |  | O=C(OC(C(F)(F)F)C(F)(F)F)N1CCN(C(c2ccc(Cl)cc2)c2ccc(Cl)cc2)CC1 |  | 
 |  | O=C(OC(C(F)(F)F)C(F)(F)F)N1CCN(Cc2cccc(Cl)c2N2CCOCC2)CC1 |  | microsomal CLint [1]: 76 µL/min/mg
> 10000 nM | 120 nM | O=C(OC(C(F)(F)F)C(F)(F)F)N1CCN(Cc2ccc(Cl)cc2N2CCCCC2)CC1 |  | 
 | 66 nM | O=C(OC(C(F)(F)F)C(F)(F)F)N1CCN(Cc2ccc(Cl)cc2N2CC[C@H]3CCCN3C2)CC1 | 50% | 
 | 8 nM | O=C(OC(C(F)(F)F)C(F)(F)F)N1CCN(Cc2ccc(C(F)(F)F)cc2N2CC[C@@H](O)C2)CC1 | 100% | 
> 1000 nM | 24 nM | O=C(OC(C(F)(F)F)C(F)(F)F)N1CCN(Cc2ccc(C(F)(F)F)cc2N2CCC3(CCOCC3)C2)CC1 | 75% | 
> 10000 nM |  | O=C(OC(C(F)(F)F)C(F)(F)F)N1CCN(Cc2c(Cl)cccc2N2CCOCC2)CC1 |  | 
 | 17 nM | O=C(OC(C(F)(F)F)C(F)(F)F)N1CCN(Cc2ccc(C(F)(F)F)cc2N2CC3COCC3C2)CC1 (centres undefined) | 25% | 
 |  | O=C(OC(C(F)(F)F)C(F)(F)F)N1CCN(Cc2ccc(Cl)cc2N2CCN(CCF)CC2)CC1 | 75% | 
 |  | O=C(OC(C(F)(F)F)C(F)(F)F)N1CCN(Cc2ccc(Cl)cc2N2CC3CCC(C2)O3)CC1 | 100% | 
 | 15 nM | O=C(OC(C(F)(F)F)C(F)(F)F)N1CCN(Cc2ccc(C(F)(F)F)cc2N2CC[C@H](O)C2)CC1 | 75% | 
 | 159 nM | C#Cc1ccc(CN2CCN(C(=O)OC(C(F)(F)F)C(F)(F)F)CC2)c(N2CCCC2)c1 |  | 
> 1000 nM |  | O=C(OC(C(F)(F)F)C(F)(F)F)N1CCN(Cc2ccc(C(F)(F)F)cc2N2C[C@H]3CC[C@@H](C2)O3)CC1 | 100% | 
 | 239 nM | CN1CC2CN(c3cc(C(F)(F)F)ccc3CN3CCN(C(=O)OC(C(F)(F)F)C(F)(F)F)CC3)CC2C1 (centres undefined) | inactive | 
 | 130 nM | O=C(OC(C(F)(F)F)C(F)(F)F)N1CCN(Cc2ccc(C(F)(F)F)cc2N2CCCCC2)CC1 |  | 

Compound | IC50 [2] | IC50 (Monoglyceride lipase) | Activity (Mus musculus) | further results
O=C(OC(C(F)(F)F)C(F)(F)F)N1CCN(Cc2ccc(C(F)(F)F)cc2N2[C@@H]3CC[C@H]2COC3)CC1 | > 1000 nM |  | 100% | 
